Data set [1] is described as follows: Partition coefficient (logP). It is filed as physicochemical. Conditions: octanol/water.
Data set [2] relates to Mus musculus. Kind of data set: antitumor activity (survival) by the oral administration of 100 mg/kg scheduled treatment (Q1D x 5) in BDF1 mice inoculated with L1210 leukemia. Format: functional, organism-based. On the set-up: dose 100 mg/kg. The settings on record: at 100 mg/kg. In outline:
(§1)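 BDF1 mice inoculated with L1210 leukaemia and fasted before dosing. Complexes suspended in 0.2 mL 0.5% Tween 80 and given by stomach catheter on days 1-5 (Q1D × 5). Activity expressed as T/C (%), the ratio of mean survival time (days) of treated versus control mice.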

For data set [3], the system named is L1210. Briefly: in vitro antitumor activity (cytotoxicity) against the murine leukemia L1210 cell. Conditions: Mus musculus. It is filed as functional, cell-based.
The subject of data set [4] is Mus musculus. Kind of data set: antitumor activity (survival) by the oral administration of 150 mg/kg scheduled treatment (Q1D x 5) in BDF1 mice inoculated with L1210 leukemia; toxic. Format: functional, organism-based. On the set-up: dose 150 mg/kg. In short, it runs like this:
as §1

The test system of data set [5] is Mus musculus. Briefly: antitumor activity (survival) by the oral administration of 150 mg/kg scheduled treatment (Q1D x 5) in BDF1 mice inoculated with L1210 leukemia. It is filed as functional, organism-based. On the set-up: dose 150 mg/kg. The settings on record: at 150 mg/kg. In outline: as §1

The logP is a log measure of how a compound divides between an organic and an aqueous phase. Higher therefore signals a more lipophilic compound. “[Pt(O2CC3H7)4(dach)]dach : trans-(+/-)-1,2-diaminocyclohexane [listing 1 of 2 here]”: in data set [1], the logP worked out at 1.54. In general, T/C refers to the result in the treated group divided by that in the control group, in per cent. Turning to “[Pt(O2CC3H7)4(dach)]dach : trans-(+/-)-1,2-diaminocyclohexane [listing 2 of 2 here]”, the values for the T/C in data set [2] and in data set [4] were 108% and “Toxic”, respectively. The substance also came in with an ED50 in data set [3] of 6.2 µM. “[Pt(O2CC4H9)4(dach)]dach : trans-(+/-)-1,2-diaminocyclohexane [listing 1 of 2 here]” displayed a log partition coefficient (logP) in data set [1] of 2.54.

In data set [3], “[Pt(O2CC4H9)4(dach)]dach : trans-(+/-)-1,2-diaminocyclohexane [listing 2 of 2 here]” had an ED50 of over 50 µM. The substance further displayed a T/C in data set [5] of 107%. “[Pt(O2CC5H11)4(dach)]dach : trans-(+/-)-1,2-diaminocyclohexane [listing 1 of 2 here]” gave a logP in data set [1] of 3.03. Regarding “[Pt(O2CC5H11)4(dach)]dach : trans-(+/-)-1,2-diaminocyclohexane [listing 2 of 2 here]”, the ED50 in data set [3] was over 50 µM. Besides, the T/C in data set [5] was 98.9%. As for “[Pt(O2CCH3)4(dach)]dach [listing 1 of 2 here]”, the logP in data set [1] was -1.59. In data set [3], “[Pt(O2CCH3)4(dach)]dach [listing 2 of 2 here]” showed an ED50 of 25.8 µM. Moreover, the T/C in data set [5] worked out at 100%. The corresponding values for [Pt(OH)4(dach)]dach are 32.6 µM and 112%.

Source of the values: ChEMBL document CHEMBL1132999, “Synthesis and oral antitumor activity of tetrakis(carboxylato)platinum(IV) complexes” (J Med Chem, 2000).
